For 33 compounds, IC50 results are on record in ChEMBL document CHEMBL1145020, “Synthesis and structure-activity relationships of 6,7-disubstituted 4-anilinoquinoline-3-carbonitriles. The design of an orally active, irreversible inhibitor of the tyrosine kinase activity of the epidermal growth factor receptor (EGFR) and the human epidermal growth factor receptor-2 (HER-2)” (J Med Chem, 2003).

The nature of assay [1]: Concentration required to inhibit growth of human carcinoma breast (SKBR3) cell line. The format is functional. The note with it: SK-BR-3. The method, boiled down:
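Cell growth inhibition measured from dose–response curves at five concentrations. […] Reported values average at least two determinations.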

In assay [2] the target is Receptor tyrosine-protein kinase erbB-2 (Homo sapiens, UniProt P04626). As to the kind of experiment: Concentration required to inhibit autophosphorylation of cytoplasmic domain of human epidermal growth factor receptor-2.
Chain of Receptor tyrosine-protein kinase erbB-2 (P04626 whole entry, the tested form may be a part): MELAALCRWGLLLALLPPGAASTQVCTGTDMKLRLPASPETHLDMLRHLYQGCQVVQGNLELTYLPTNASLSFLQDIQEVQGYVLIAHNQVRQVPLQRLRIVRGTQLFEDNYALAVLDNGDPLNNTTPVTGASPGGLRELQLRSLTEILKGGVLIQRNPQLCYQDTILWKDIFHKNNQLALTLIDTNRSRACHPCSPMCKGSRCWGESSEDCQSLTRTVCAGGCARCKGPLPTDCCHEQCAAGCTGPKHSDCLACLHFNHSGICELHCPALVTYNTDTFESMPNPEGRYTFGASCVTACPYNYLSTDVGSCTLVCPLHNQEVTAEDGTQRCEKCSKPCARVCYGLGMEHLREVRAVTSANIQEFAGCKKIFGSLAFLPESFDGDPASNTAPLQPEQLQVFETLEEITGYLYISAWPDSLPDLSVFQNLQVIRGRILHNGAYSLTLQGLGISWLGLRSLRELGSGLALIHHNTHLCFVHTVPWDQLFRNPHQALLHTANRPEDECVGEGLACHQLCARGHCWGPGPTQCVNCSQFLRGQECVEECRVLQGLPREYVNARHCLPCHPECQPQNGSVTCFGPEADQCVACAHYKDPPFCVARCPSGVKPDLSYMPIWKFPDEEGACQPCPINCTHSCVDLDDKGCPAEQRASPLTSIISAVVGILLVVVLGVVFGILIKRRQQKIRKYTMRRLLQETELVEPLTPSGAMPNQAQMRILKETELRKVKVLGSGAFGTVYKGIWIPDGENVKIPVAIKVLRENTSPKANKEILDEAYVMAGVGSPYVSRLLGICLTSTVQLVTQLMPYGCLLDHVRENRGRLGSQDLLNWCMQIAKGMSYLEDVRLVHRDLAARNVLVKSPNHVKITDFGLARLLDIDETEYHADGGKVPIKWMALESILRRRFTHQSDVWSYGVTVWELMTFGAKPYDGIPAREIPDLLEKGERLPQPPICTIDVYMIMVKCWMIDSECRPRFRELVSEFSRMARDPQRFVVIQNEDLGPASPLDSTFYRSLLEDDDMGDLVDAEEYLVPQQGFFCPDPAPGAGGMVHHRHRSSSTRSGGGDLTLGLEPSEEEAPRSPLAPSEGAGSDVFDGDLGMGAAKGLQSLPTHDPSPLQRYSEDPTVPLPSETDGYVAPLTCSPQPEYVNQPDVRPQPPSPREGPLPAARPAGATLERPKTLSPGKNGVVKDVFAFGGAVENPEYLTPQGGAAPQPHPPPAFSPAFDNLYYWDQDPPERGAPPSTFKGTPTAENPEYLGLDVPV
Assay [3] relates to SW-620. The assay is described as follows: Concentration required to inhibit growth of human carcinoma colon (SW620) cell line. The format is functional, cell-based.
For assay [4], the system named is A-431. The assay is described as follows: Concentration required to inhibit growth of human carcinoma epidermoid (A431) cell line. The format is functional, cell-based.
In assay [5] the target is Epidermal growth factor receptor (Homo sapiens, UniProt P00533).
Chain of Epidermal growth factor receptor (P00533 whole entry): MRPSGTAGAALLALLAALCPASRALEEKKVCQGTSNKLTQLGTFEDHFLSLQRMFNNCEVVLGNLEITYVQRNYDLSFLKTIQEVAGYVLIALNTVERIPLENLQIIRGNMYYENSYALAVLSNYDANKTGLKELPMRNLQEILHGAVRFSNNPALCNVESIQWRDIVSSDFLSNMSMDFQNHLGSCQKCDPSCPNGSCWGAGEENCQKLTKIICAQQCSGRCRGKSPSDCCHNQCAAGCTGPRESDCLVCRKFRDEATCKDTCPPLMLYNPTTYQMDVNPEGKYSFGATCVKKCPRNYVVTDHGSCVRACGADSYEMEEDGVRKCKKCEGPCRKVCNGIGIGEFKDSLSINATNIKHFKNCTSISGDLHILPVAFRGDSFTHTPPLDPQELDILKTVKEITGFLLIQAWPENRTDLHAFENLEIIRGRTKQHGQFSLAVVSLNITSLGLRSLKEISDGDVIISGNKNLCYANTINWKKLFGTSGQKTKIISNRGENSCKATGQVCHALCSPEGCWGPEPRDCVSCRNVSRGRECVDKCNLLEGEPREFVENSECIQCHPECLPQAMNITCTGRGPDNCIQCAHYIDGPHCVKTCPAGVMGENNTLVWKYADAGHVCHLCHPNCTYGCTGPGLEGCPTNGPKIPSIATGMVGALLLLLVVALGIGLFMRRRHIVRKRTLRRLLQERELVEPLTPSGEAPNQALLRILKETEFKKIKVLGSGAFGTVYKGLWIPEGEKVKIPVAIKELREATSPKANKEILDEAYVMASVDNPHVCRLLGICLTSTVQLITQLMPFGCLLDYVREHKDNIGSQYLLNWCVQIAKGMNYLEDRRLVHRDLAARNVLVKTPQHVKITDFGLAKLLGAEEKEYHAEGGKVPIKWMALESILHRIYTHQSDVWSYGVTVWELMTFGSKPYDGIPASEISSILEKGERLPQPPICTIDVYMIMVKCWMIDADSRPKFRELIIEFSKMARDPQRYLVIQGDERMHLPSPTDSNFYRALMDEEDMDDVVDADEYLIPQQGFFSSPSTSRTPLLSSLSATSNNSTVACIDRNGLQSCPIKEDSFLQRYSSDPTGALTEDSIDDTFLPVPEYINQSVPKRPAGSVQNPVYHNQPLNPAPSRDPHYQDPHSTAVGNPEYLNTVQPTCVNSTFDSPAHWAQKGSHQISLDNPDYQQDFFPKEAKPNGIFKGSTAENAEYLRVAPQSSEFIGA

For `CC(C)N(CC#CC(=O)Nc1ccc2ncc(C#N)c(Nc3cccc(Br)c3)c2c1)C(C)C`, the IC50 (in general, the concentration that inhibits the measured activity by half) worked out at 40 nM in assay [1], 320 nM in assay [2], 250 nM in assay [3] and 140 nM in assay [4].

As for `COc1cc2ncc(C#N)c(Nc3ccc(F)c(Cl)c3)c2cc1NC(=O)/C=C/C(C)N(C)C` (stereo not drawn), the half-maximal inhibitory concentration (IC50) is 190 nM in assay [1], 11800 nM in assay [2] and 1130 nM in assay [3].

With `C/C=C/C(=O)Nc1cc2c(Nc3ccc(F)c(Cl)c3)c(C#N)cnc2cc1OCC`, the IC50 in assay [1] amounted to 170 nM; in assay [2], 21500 nM.

With `COc1cc(NC(=O)/C=C/CN2CCOCC2)cc2c(Nc3cccc(Br)c3)c(C#N)cnc12`, the IC50 was found to be 2660 nM in assay [1], 23600 nM in assay [2] and 9570 nM in assay [3].

For `COc1cc2ncc(C#N)c(Nc3ccc(F)c(Cl)c3)c2cc1NC(=O)/C=C/CN1CCOCC1`, the figures for the IC50 in assay [1], in assay [2] and in assay [3] were 110 nM, 31400 nM and 6670 nM, respectively.

Turning to `COc1cc2ncc(C#N)c(Nc3ccc(F)c(Cl)c3)c2cc1NC(=O)/C=C/C(C)N1CCOCC1` (stereo not drawn), the IC50 is 200 nM in assay [1], 34000 nM in assay [2] and 4940 nM in assay [3].

As for `C=C(CN1CCOCC1)C(=O)Nc1ccc2ncc(C#N)c(Nc3ccc(F)c(Cl)c3)c2c1`, the IC50 was determined as 220 nM in assay [1], 4390 nM in assay [2] and 490 nM in assay [3].

Take `COc1cc2ncc(C#N)c(Nc3ccc(F)c(Cl)c3)c2cc1NC(=O)/C=C/CN(C)C`: the IC50 in assay [1] worked out at 40 nM; in assay [2] it was 4490 nM; in assay [3], 910 nM.

As for `COCC#CC(=O)Nc1ccc2ncc(C#N)c(Nc3cccc(Br)c3)c2c1`, the IC50 in assay [1] came out at 350 nM; in assay [5], 960 nM; in assay [2], 300 nM; in assay [3], 520 nM; in assay [4] it was 280 nM.

In the case of `CCOc1cc2ncc(C#N)c(Nc3cccc(Br)c3)c2cc1NC(=O)/C=C/CN(C)C`, the IC50 in assay [1] is 30 nM; in assay [2] it was 2970 nM; in assay [3] it was 1150 nM.

Turning to `CCCN(CC#CC(=O)Nc1ccc2ncc(C#N)c(Nc3cccc(Br)c3)c2c1)CCC`, the IC50 was 80 nM in assay [1]; 130 nM in assay [5]; 370 nM in assay [2]; 400 nM in assay [3]; 240 nM in assay [4].

In the case of `COCCOCC#CC(=O)Nc1ccc2ncc(C#N)c(Nc3cccc(Br)c3)c2c1`, the half-maximal inhibitory concentration (IC50) was 390 nM in assay [1]; 930 nM in assay [5]; 450 nM in assay [2]; 340 nM in assay [3]; 270 nM in assay [4].

Regarding `CCOc1cc2ncc(C#N)c(Nc3cccc(Br)c3)c2cc1NC(=O)/C=C/CN1CCOCC1`, the IC50 in assay [1] stood at 70 nM; in assay [2], 34000 nM; in assay [3], 2880 nM.

Consider `CC#CC(=O)Nc1cc2c(Nc3cccc(Br)c3)c(C#N)cnc2cc1OC`, for which the 50% inhibitory concentration (IC50) in assay [1] came out at 8360 nM; in assay [5], 910 nM; in assay [2], 2120 nM; in assay [3] it was 7580 nM; in assay [4], 5120 nM.

As for `COc1cc2ncc(C#N)c(Nc3cccc(Br)c3)c2cc1NC(=O)C#CCN(C)C`, the half-inhibitory concentration (IC50) came to 120 nM in assay [1]; 90 nM in assay [5]; 180 nM in assay [2]; 300 nM in assay [3]; 110 nM in assay [4].

Take `COc1cc(NC(=O)/C=C/CN(C)C)cc2c(Nc3cccc(Br)c3)c(C#N)cnc12`: the IC50 in assay [1] is 2520 nM; in assay [5] it was 2880 nM; in assay [2], 9350 nM; in assay [3], 8970 nM; in assay [4], 2520 nM.

With `C=C(CN(C)C)C(=O)Nc1cc2c(Nc3ccc(F)c(Cl)c3)c(C#N)cnc2cc1OCC`, the IC50 in assay [1] was determined as 90 nM; in assay [5], 560 nM; in assay [2] it was 1210 nM; in assay [3] it was 320 nM; in assay [4], 180 nM.

As to `N#Cc1cnc2ccc(NC(=O)/C=C/CN3CCOCC3)cc2c1Nc1ccc(F)c(Cl)c1`, the figures for the IC50 in assay [1], in assay [2] and in assay [3] were 220 nM, 8740 nM and 6330 nM, respectively.

Take `COC[C@@H]1CCCN1CC#CC(=O)Nc1ccc2ncc(C#N)c(Nc3cccc(Br)c3)c2c1`: the IC50 in assay [1] was found to be 540 nM; in assay [5], 150 nM; in assay [2], 1220 nM; in assay [3], 4140 nM; in assay [4] it was 1200 nM.

On to `COc1cc2ncc(C#N)c(Nc3cccc(Br)c3)c2cc1NC(=O)/C=C/CN(C)C`, for which the IC50 is 30 nM in assay [1]; 790 nM in assay [5]; 5660 nM in assay [2]; 1170 nM in assay [3]; 140 nM in assay [4].

For the compound `C=CC(=O)Nc1ccc2ncc(C#N)c(Nc3cccc(Br)c3)c2c1`, the IC50 in assay [1] was determined as 440 nM; in assay [5], 590 nM; in assay [2] it was 1630 nM; in assay [3], 3380 nM; in assay [4], 360 nM.

Take `CC#CC(=O)Nc1ccc2ncc(C#N)c(Nc3cccc(Br)c3)c2c1`: the IC50 in assay [1] turned out to be 5500 nM; in assay [5], 940 nM; in assay [2], 3870 nM; in assay [3], 12300 nM; in assay [4], 5030 nM.

As for `CN(C)C/C=C/C(=O)Nc1ccc2ncc(C#N)c(Nc3cccc(Br)c3)c2c1`, the IC50 worked out at 180 nM in assay [1]; 310 nM in assay [5]; 4160 nM in assay [2]; 5480 nM in assay [3]; 450 nM in assay [4].

As to `CN(C)C/C=C/C(=O)Nc1ccc2ncc(C#N)c(Nc3ccc(F)c(Cl)c3)c2c1`, the IC50 in assay [1] came out at 50 nM; in assay [5], 650 nM; in assay [2], 1950 nM; in assay [3], 880 nM; in assay [4] it was 150 nM.

As to `C=CC(=O)Nc1cc2c(Nc3cccc(Br)c3)c(C#N)cnc2cc1OC`, the IC50 in assay [1] worked out at 120 nM; in assay [2], 4680 nM; in assay [3], 1880 nM; in assay [4] it was 310 nM.

Consider `CCN(CC)C(C)/C=C/C(=O)Nc1cc2c(Nc3ccc(F)c(Cl)c3)c(C#N)cnc2cc1OC` (stereo not drawn), for which the IC50 came out at 310 nM in assay [1], 9580 nM in assay [2] and 880 nM in assay [3].

As for `COCC#CC(=O)Nc1cc2c(Nc3cccc(Br)c3)c(C#N)cnc2cc1OC`, the IC50 in assay [1] turned out to be 290 nM; in assay [5], 790 nM; in assay [2], 380 nM; in assay [3], 1770 nM; in assay [4], 730 nM.

In the case of `C/C=C/C(=O)Nc1ccc2ncc(C#N)c(Nc3cccc(Br)c3)c2c1`, the IC50 in assay [1] amounted to 10100 nM; in assay [3], 12300 nM; in assay [4], 4400 nM.

For the compound `N#Cc1cnc2ccc(NC(=O)C#CCN3CCSCC3)cc2c1Nc1cccc(Br)c1`, the IC50 in assay [1] turned out to be 70 nM; in assay [5] it was 550 nM; in assay [2] it was 1040 nM; in assay [3], 350 nM; in assay [4] it was 100 nM.

In the case of `COc1cc2ncc(C#N)c(Nc3cccc(Br)c3)c2cc1NC(=O)/C=C/CN1CCOCC1`, the IC50 in assay [1] came out at 120 nM; in assay [2] it was 34100 nM; in assay [3], 5380 nM.

Consider `CN(C)C/C=C/C(=O)Nc1cc2c(Nc3ccc(F)c(Cl)c3)c(C#N)cnc2cc1OC(F)(F)F`, for which the values for the IC50 in assay [1], in assay [2] and in assay [3] were 300 nM, 4130 nM and 1460 nM, respectively.

For `CCN(CC)C/C=C/C(=O)Nc1cc2c(Nc3ccc(F)c(Cl)c3)c(C#N)cnc2cc1OC`, the results for the concentration for half-maximal inhibition (IC50) in assay [1], in assay [2] and in assay [3] were 50 nM, 7800 nM and 660 nM, respectively.

Turning to `CCOc1cc2ncc(C#N)c(Nc3ccc(F)c(Cl)c3)c2cc1NC(=O)/C=C/CN(C)C` [PELITINIB], in assay [1], the IC50 came to 10 nM. That is a double-digit nanomolar value.
